Legend:
androgen receptor (AR) = experiment: AR-mediated transcription assay in MDA-kb2 cells; type: cell-based, human; conditions: 0.2 nM DHT, 20 h
Outline: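 MDA-kb2 cells carrying a stable androgen/glucocorticoid-responsive firefly luciferase reporter were seeded at 20,000 cells/well in Leibovitz's L-15 with 10% charcoal-stripped FBS (0% CO2) and grown to 80% confluence. Cells were co-treated with DHT and graded test compound for 20 h, lysed in Bright-Glo reagent for 4 min at room temperature, and luminescence was read.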

[1] = target: 6P chaperone complex (Hsp90, Hsp70, Hop, BAG1, Aha1 & Hsp40) refolding of FLuc (Homo sapiens, UniProt O95433+P08238+P0DMV8); experiment: In vitro refolding of heat-denatured firefly luciferase by 6P chaperone complex; type: biochemical; conditions: 15 μM
6P chaperone complex (Hsp90, Hsp70, Hop, BAG1, Aha1 & Hsp40) refolding of FLuc, sequence (O95433 whole entry): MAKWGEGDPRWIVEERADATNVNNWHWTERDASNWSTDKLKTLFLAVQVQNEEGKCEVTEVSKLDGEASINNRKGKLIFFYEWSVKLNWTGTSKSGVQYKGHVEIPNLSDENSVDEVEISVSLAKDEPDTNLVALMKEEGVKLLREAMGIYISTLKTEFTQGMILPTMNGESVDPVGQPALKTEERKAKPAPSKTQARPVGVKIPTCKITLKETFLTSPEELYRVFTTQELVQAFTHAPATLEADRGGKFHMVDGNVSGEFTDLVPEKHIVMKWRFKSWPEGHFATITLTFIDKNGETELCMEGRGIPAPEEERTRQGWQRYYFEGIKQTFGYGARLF
6P chaperone complex (Hsp90, Hsp70, Hop, BAG1, Aha1 & Hsp40) refolding of FLuc, sequence (P08238 whole entry): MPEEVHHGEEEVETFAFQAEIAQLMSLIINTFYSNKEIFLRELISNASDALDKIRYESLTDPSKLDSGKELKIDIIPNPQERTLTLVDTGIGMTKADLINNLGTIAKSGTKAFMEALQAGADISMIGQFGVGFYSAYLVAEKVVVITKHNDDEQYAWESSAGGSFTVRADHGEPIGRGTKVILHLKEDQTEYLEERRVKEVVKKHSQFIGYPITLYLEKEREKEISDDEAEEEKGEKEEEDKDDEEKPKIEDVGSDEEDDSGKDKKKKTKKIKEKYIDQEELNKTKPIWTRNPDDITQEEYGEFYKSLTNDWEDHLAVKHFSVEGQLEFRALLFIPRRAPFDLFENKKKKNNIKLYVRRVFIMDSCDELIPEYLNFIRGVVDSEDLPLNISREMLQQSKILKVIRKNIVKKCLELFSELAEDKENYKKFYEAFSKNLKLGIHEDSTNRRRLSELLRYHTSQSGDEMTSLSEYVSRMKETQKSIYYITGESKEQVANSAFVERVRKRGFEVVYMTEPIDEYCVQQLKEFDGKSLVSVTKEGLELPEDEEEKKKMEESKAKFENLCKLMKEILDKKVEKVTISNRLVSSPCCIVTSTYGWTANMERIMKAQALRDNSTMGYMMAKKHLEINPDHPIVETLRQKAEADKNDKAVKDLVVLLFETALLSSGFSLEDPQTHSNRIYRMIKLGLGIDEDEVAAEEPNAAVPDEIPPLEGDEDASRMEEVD
6P chaperone complex (Hsp90, Hsp70, Hop, BAG1, Aha1 & Hsp40) refolding of FLuc, sequence (P0DMV8 whole entry): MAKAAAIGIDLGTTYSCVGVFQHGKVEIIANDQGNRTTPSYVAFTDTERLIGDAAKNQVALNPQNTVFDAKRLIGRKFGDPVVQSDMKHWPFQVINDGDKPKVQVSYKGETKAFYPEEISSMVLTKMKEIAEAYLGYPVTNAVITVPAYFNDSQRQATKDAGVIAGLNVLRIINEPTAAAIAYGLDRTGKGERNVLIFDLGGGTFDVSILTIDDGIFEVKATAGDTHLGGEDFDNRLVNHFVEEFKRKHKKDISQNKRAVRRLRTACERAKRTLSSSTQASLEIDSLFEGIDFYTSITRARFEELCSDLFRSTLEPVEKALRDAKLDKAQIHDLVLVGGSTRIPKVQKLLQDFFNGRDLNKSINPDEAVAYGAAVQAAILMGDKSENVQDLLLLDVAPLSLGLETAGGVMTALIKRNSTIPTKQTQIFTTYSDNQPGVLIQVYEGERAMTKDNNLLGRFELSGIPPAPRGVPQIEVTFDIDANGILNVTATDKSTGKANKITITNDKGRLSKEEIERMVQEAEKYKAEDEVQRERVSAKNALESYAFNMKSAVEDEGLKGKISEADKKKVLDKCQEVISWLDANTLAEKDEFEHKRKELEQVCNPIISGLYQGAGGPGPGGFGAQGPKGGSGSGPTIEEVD

[2] = target: Aha1-stimulated Hsp90 (ASH) ATPase activity (Homo sapiens, UniProt O95433+P08238); experiment: Aha1-stimulated Hsp90; type: biochemical
Aha1-stimulated Hsp90 (ASH) ATPase activity, sequence (O95433 whole entry): as the sequence (O95433 whole entry) above
Aha1-stimulated Hsp90 (ASH) ATPase activity, sequence (P08238 whole entry): as the sequence (P08238 whole entry) above

human Hsp90β = human Hsp90β (human, UniProt P08238 1-724); experiment: other fluorescence titration
human Hsp90β, sequence (P08238 whole entry): as above

C=CCNC1=C2C[C@@H](C)C[C@H](OC)[C@H](O)[C@@H](C)/C=C(\C)[C@H](OC(N)=O)[C@@H](OC)/C=C\C=C(/C)C(=O)NC(=CC1=O)C2=O [17-AAG]
IC50 of AR-dependent luciferase expression (androgen receptor (AR)): better than that of the Hsp90i 17-AAG

COC1=C2C[C@@H](C)C[C@H](OC)[C@H](O)[C@@H](C)/C=C(\C)[C@H](OC(N)=O)[C@@H](OC)/C=C\C=C(/C)C(=O)NC(=CC1=O)C2=O [GA, geldanamycin]
reduction in FLuc refolding [1]: 25% | activity in ASH assay (screen) [2]: failed to completely inhibit the ASH activity

CCn1c(=O)/c(=C2\Sc3cc(Cl)ccc3N2C)s/c1=C\c1scc[n+]1Cc1ccccc1.[Cl-] [JG98]
effect on FLuc refolding [1]: completely block

O=C(Nc1cccc(Cl)c1Cl)C1CCCCC1 [MJC13]
IC50 of AR-dependent luciferase expression (androgen receptor (AR)): similar

B1: acrylodan-labeled CTD of Aha1 (domain or fragment, human, UniProt O95433 164-338, looked up)
chain: ILPTMNGESVDPVGQPALKTEERKAKPAPSKTQARPVGVKIPTCKITLKETFLTSPEELYRVFTTQELVQAFTHAPATLEADRGGKFHMVDGNVSGEFTDLVPEKHIVMKWRFKSWPEGHFATITLTFIDKNGETELCMEGRGIPAPEEERTRQGWQRYYFEGIKQTFGYGARLF
modifications: acrylodan on cysteine residues
binding result (human Hsp90β): binds
